From PubChem BioAssay
SENP7 inh: SENP7 protease inhibitors, primary screen, biochemical, luminescence, uHTS. Sentrin-specific protease 7 (Homo sapiens), Q9BQF6. recombinant SENP7, Z-RLRGG-aminoluciferin luminescence, 40 min. inhibition, % at 5 µM. hit rate 1.5% among 330,000;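 active means inhibition above about 50% at the single test dose, limit read from the data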;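 further: plate controls were DMSO with enzyme for no effect and no enzyme buffer wells for full effect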
Target sequence (Q9BQF6 706-1050 limits assumed): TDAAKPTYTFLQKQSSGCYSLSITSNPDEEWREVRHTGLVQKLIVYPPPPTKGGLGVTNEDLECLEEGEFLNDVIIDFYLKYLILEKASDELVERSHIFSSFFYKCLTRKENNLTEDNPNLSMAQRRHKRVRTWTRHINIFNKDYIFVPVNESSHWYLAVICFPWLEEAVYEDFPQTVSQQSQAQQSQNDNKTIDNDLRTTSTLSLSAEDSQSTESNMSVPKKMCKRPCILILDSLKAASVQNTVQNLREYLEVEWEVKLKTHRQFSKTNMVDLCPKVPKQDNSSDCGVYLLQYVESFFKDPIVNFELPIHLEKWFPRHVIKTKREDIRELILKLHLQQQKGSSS
SENP8 block-1: human SENP8 protease inhibitors, primary screen, biochemical, fluorescence, Nedd8 protein substrate, uHTS | AID 602440, 2012 | hit rate 0.64% among 360,000 | inhibition, % at 20 µM | recombinant SENP8; in the data active means inhibition mostly above about 40%, no sharp cut-off; inactive means mostly below about 27%
Target sequence (Q96LD8 whole entry, looked up): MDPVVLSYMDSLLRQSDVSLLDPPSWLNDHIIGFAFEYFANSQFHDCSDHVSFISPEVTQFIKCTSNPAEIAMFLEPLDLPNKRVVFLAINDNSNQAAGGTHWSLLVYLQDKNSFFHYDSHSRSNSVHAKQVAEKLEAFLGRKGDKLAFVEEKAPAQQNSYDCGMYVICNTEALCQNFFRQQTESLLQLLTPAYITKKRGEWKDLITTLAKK
UBC13 inh: UBC13 polyubiquitin chain formation inhibitors, primary screen, biochemical, TR-FRET, uHTS. hit rate 0.47% among 330,000. Ubiquitin-conjugating enzyme E2 N (Homo sapiens), P61088. inhibition, % at 20 µM; in the data active means inhibition above about 45%, passing the limit was not always enough
SENP8 block-2: SENP8 protease inhibitors, primary screen, biochemical, luminescence | Sentrin-specific protease 8 (Homo sapiens), Q96LD8 | purified SENP8, Z-RLRGG-aminoluciferin cleavage | inhibition, % at 10 µM | hit rate 1.2% among 330,000; in the data active means inhibition above about 50%
SENP6 inh: SENP6 protease inhibitors, primary screen, biochemical, luminescence, uHTS. inhibition, % at 10 µM. hit rate 1.8% among 330,000. Recombinant SENP6 catalytic domain, aminoluciferin luminescence;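 active means inhibition above about 50% at the single tested dose, limit read from the data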;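 further: plate controls were DMSO wells with enzyme for no effect and DMSO wells lacking enzyme for full effect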
Apaf-1 inh: inhibitors of human Apaf-1 apoptosome, primary screen, biochemical, DEVD-Rh110 fluorescence, uHTS | reconstituted apoptosome caspase-3 activity | inhibition, % at 20 µM | hit rate 0.71% among 330,000 | AID 489030, 2010; active means inhibition of at least 40% at 20 µM;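 further: plate controls were DMSO wells for no effect and DEVD-CHO caspase inhibitor wells for full effect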
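Material: biochemical Apaf-1 apoptosome reconstitution. Medium: Hepes buffer, pH 7.5. Also added: cytochrome c activation, bis-DEVD rhodamine 110 substrate. Timing: 30 min compound preincubation, 50 min activation, room temperature. Measured by: rhodamine 110 fluorescence at Ex 480/Em 540 nm.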
Apaf-1 inh conf: Apaf-1 inhibitors, single-dose retest, confirmation, biochemical, fluorescence, DEVD-Rh110, 20 µM; shares compounds with Apaf-1 inh; reconstituted apoptosome, caspase-3 DEVD-Rh110 fluorescence; inhibition, % at 20 µM; hit rate 25% among 1,800; AID 504614, 2011;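 active means mean inhibition of at least 40% at 20 µM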;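 further: plate controls were DMSO wells for no effect and DEVD-CHO caspase inhibitor control wells for full effect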
Rh110 interf inh: Rh110 fluorescence interference by putative Apaf-1 inhibitors, confirmation, artefact control for Apaf-1 inhibitor project, biochemical, 20 µM. quenched caspase reaction. activation (fluorescence interference), % at 20 µM. shares compounds with Apaf-1 inh. 1,800 tested, under 10 active;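 active means signal rise of 40% or more at 20 µM, treated as a fluorescence artifact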
Fluor interf inh: fluorescence interference of Apaf-1 inhibitor hits, dose response, artefact control for Apaf-1 inhibitor project. shares compounds with Apaf-1 inh. 460 tested, under 10 active. fluorescence interference counterscreen, Apaf-1 assay format. AID 588538, 2011. IC50, µM; call rule not given here
* = called active by the depositor; i = inactive; u = inconclusive; x = no result shown. The list is not random: actives were taken first. Their share in the collection is about 3.1%.

SMILES	SENP7 inh	SENP8 block-1	UBC13 inh	SENP8 block-2	SENP6 inh	Apaf-1 inh	Apaf-1 inh conf	Rh110 interf inh	others
CC1(C)CC(=O)C(C=Nc2ccc(O)c(N=CC3=C(O)CC(C)(C)CC3=O)c2)=C(O)C1	5	-427	-24	-3	-5	47*	17	1
Cc1[nH]n(-c2ccccc2)c(=O)c1C(c1ccc(C(=O)O)cc1)c1c(C)[nH]n(-c2ccccc2)c1=O	18	71*	-23	-3	26	71*	22	6
N#Cc1c(N)n(CCOC(=O)c2cccc([N+](=O)[O-])c2)c2nc3ccccc3nc12	11	-464	-29	2	0	17	x	x
Cc1ccc(C(=O)c2c3ccc(C(F)(F)F)cc3[n+]([O-])n2CCC(N)=O)cc1	-2	-2	-21	-1	9	5	x	x
C=CC[C@@H](Cc1ccc(F)cc1)C(=O)OC[C@H]1CCCN1C(=O)[C@@H](CC=C)CC(=O)N[C@H](CO)Cc1ccccc1	-6	18	6	-17	-11	41*	19	7
Cc1cccc(NC2=C(NCCO)C(=O)c3ccccc3C2=O)c1	-1	17	-123	7	15	56*	35	9
CC1=NN(c2ccccc2)C(=O)/C1=C\c1ccc(Br)s1	44	17	-8	2	20	96*	38	1
O=C(Nc1nc2ccccc2[nH]1)c1cccc([N+](=O)[O-])c1	26	5	0	-13	2	-6	x	x
O=C(Nc1cccc2c1CCCC2)c1cc(C2CCCCN2C(=O)CCCc2ccccc2)on1 (stereo not drawn)	x	14	x	x	x	x	x	x
COc1ccc(S(=O)(=O)N2CCCCCC2)cc1C(=O)N(C)Cc1c(F)cccc1Cl	-1	8	23	-4	7	43*	31	4
CCN(c1ccccc1)S(=O)(=O)c1cccc(C(=O)NCCN2CCOCC2)c1	-1	10	24	-5	-13	44*	6	8
CCc1nc2ccc(C(=O)NCCN3CCOCC3)cn2c1N(CC)CCOC	x	7	x	x	x	x	x	x
CCCCc1cc(=O)oc2cc(OCC(=O)NCCN3CCOCC3)c(Cl)cc12	-4	-217	0	7	-1	61*	11	6
Cc1[nH]n(-c2ccccc2)c(=O)c1C(c1cccc([N+](=O)[O-])c1O)c1c(C)[nH]n(-c2ccccc2)c1=O	31	33	-60	1	28	88*	27	4
CN(C)C(=O)c1ccc(NC(=O)c2sccc2-c2ccccc2)cc1	-7	6	4	8	3	45*	31	1
Cc1cc2nc(-c3nnnn3Cc3ccccc3)c(=O)[nH]c2cc1C	x	-376	x	x	x	x	x	x
CCOc1cccc(N(C(=O)C2COc3ccccc3O2)C(C(=O)NC2CCCCC2)c2ccc(O)cc2)c1 (stereo not drawn)	-4	9	3	-3	1	47*	11	1
COc1cccc2sc3cc(C#CC4(O)CCCCC4)ccc3c(=O)c12	23	-159	u	30	22	40*	27	3
O=C(CN1CCc2cc3c(cc2C1)OCCCO3)Nc1cccc([N+](=O)[O-])c1	10	16	1	12	9	43*	25	-7
Nc1cc([N+](=O)[O-])ccc1Nc1ccccc1	4	26	-86	-1	-3	8	x	x
CCc1nc2c(OCCOc3ccc(F)cc3)cccn2c1N(C=O)Cc1ccccc1	x	15	x	x	x	x	x	x
Cc1cccc(N2CCN(C(=O)c3[nH]c(C(F)(F)F)nc3-c3ccccc3)CC2)c1C	x	7	x	x	x	x	x	x
N#CC1=C(N)Oc2n[nH]c(-c3cccs3)c2C1c1ccsc1 (stereo not drawn)	26	-5	-47	18	24	83*	26	9
Cc1ccc(Nc2n[nH]c(C)c2[N+](=O)[O-])cc1	-3	25	-25	-11	-7	2	x	x
CSc1cccc(NC(=S)N(CCCN2CCCC2)Cc2cccn2Cc2ccc(Cl)cc2)c1	5	39	29	-7	-13	22	x	x
SMILES	SENP7 inh	SENP8 block-1	UBC13 inh	SENP8 block-2	SENP6 inh	Apaf-1 inh	Apaf-1 inh conf	Rh110 interf inh	others
Fc1ccc(-[n+]2nc(Nc3ccccc3)sc2-c2c(Cl)cccc2Cl)cc1	11	27	27	-11	-17	33	x	x
N#CCOc1ccccc1/C=C/c1nc2ccccc2c(=O)[nH]1	2	-62	-2	-8	-10	5	x	x
CCOc1ccc2noc3c2c1C(=O)c1ccccc1-3	24	70*	-130	43	79*	76*	56*	-20
CCOC(=O)C1CCN(S(=O)(=O)c2ccc3c4c2CC(=O)N4CC(C)S3)CC1 (stereo not drawn)	16	2	-23	-9	-8	44*	39	18
O=C1C(NS(=O)(=O)c2cccs2)=C(N2CCN(c3cccc(Cl)c3)CC2)C(=O)c2ccccc21	26	70*	-68	13	23	58*	33	14
COc1ccc(C2(c3ccc(OC)cc3)NC(=O)N(CC(=O)Nc3ccc(N4CCOCC4)cc3)C2=O)cc1	-6	12	-6	-7	-4	41*	28	2
O=C(Nc1ccc(-c2cccc(F)c2)cc1)C1CCCN(Cc2ccccn2)C1 (stereo not drawn)	0	-7	9	5	-3	40*	15	0
CCCn1cnnc1CNC(=O)[C@H]1O[C@@H](n2cnc3c(N)ncnc32)[C@H](O)[C@@H]1O	x	21	x	x	x	x	x	x
COC(=O)[C@@]12C[C@@H](CC(=O)NCCc3ccccc3OC)C(=O)N(Cc3ccccc3)C1=CCC(C)(C)C2	x	20	x	x	x	x	x	x
CN(C)CCCN(C(=O)c1ccc(S(=O)(=O)N2CCc3ccccc32)cc1)c1nc2ccc(F)cc2s1	2	17	32	-5	-12	12	x	x
CC[C@H](CO)Oc1cc(NCc2ccc(Cl)c(Cl)c2)c2ncn(C(C)C)c2c1	8	12	8	10	6	22	x	x
COC(=O)c1cc(=O)nc(NNC(C)=O)s1	x	12	x	x	x	x	x	x
Cc1ccc(/C=N/NC(=O)C(C)NC(=O)c2ccccc2)cc1 (stereo not drawn)	-1	6	2	-1	5	41*	8	-6
